Data reported in article PMC10620946 (Journal of medicinal chemistry, 2021).
Values belong to the compound of their own block, whether it stands above or below them.

Legend:
[1] = system: P-RNase L21-732; test: STD-NMR binding; parameters: species or system porcine; details: for STD-NMR signal (binding to P-RNase L): 10 μM P-RNase L21-732, 400 μM fragment; for STD-NMR binding to RNase L dimer: 2-5A in molar excess to RNase L; for STD-NMR binding with ATP/MgCl2: ATP/MgCl2 or mixture of 2-5A and ATP/MgCl2 in molar excess to RNase L; for STD-NMR binding to monomeric RNase L: absence of 2-5A
[2] = target: porcine RNase L (P-RNase L) (Sus scrofa, UniProt A5H025); test: FRET based enzyme assay of RNA substrate cleavage, P-RNase L; type: biochemical
[3] = target: T1, human RNase L (H-RNase L) (Homo sapiens, UniProt Q05823); test: FRET based enzyme assay of RNA substrate cleavage, H-RNase L; type: biochemical; details: for IC50 against RNase L, in words: in vitro
T1 sequence (Q05823 1-741): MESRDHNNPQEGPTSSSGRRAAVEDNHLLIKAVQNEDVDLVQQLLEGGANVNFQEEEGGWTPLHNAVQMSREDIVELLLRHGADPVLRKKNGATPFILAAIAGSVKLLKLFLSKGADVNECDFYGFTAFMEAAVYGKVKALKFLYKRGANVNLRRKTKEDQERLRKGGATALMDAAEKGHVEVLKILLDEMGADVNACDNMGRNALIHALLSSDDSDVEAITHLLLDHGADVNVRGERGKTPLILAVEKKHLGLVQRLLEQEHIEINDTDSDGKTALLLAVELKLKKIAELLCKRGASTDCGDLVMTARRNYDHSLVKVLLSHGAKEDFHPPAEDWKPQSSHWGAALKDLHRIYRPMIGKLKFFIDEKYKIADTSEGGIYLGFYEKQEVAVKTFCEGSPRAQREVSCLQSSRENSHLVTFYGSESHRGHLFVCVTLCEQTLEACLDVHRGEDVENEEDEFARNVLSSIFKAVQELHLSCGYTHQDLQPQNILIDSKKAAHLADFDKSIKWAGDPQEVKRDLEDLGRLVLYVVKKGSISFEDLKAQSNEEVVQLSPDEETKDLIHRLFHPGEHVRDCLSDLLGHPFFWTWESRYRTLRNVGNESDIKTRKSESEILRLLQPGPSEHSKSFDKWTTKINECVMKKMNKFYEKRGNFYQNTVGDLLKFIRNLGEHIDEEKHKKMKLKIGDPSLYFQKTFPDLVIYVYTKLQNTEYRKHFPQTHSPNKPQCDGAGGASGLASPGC

[4] = system: RNase L; details: cited from earlier work
[5] = system: RNase L; details: cited from earlier work; remark: listed apart in the source
[6] = target: T2, H-RNase L (Homo sapiens, UniProt Q05823); test: RNase L mediated rRNA cleavage in intact A549 cells; type: cell-based; details: 3-100 μM inhibitor, 4 h, then 20 μM trimeric 2-5A 2 h
T2 sequence (Q05823 1-741): T1 sequence (Q05823 1-741)

[7] = system: P-RNase L; test: RNase L oligomerization assay; type: biochemical, porcine; details: 40 μM compound, 2-5A up to 2 μM
How it was run: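 Full-length porcine RNase L (0.8 μM) with 5 mM MgCl₂, preincubated ±test compound 15 min on ice. 2-5A then added for a further 15 min on ice. Cross-linked with DMS (120 mg/mL stock in 0.4 M triethanolamine-HCl, pH 8.5) 1 h at room temperature. Denatured in SDS/β-mercaptoethanol loading buffer at 95 °C for 5 min. Resolved by 4-12% gradient SDS-PAGE with Coomassie G-250 stain and imaged.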

SMILES: O=C(O)c1ccc(Cl)nc1Cl [AC39661]
STD-NMR signal (binding to P-RNase L) [1]: positive

SMILES: CCCCOC(=O)c1ccc(O)cc1 [AC40357]
STD-NMR signal (binding to P-RNase L) [1]: positive
inhibition of P-RNase L in vitro [2]: inhibited only H-RNase L
inhibition of H-RNase L in vitro [3]: inhibited
IC50 against RNase L, in words [3]: low millimolar

SMILES: O=C(O)c1cc(O)c(O)c(O)c1Oc1cc2c(=O)oc3c(O)c(O)cc4c(=O)oc(c1O)c2c34 [VAL, valoneic acid dilactone]
EC50 for RNase L in intact cells, in words [4]: micromolar range
inhibition activity on RNase L in vitro, in words [5]: nanomolar

SMILES: O=c1c(O[C@@H]2O[C@H](CO)[C@H](O)[C@H](O)[C@H]2O)c(-c2ccc(O)c(O)c2)oc2cc(O)cc(O)c12 [hyperoside]
STD-NMR binding to RNase L dimer [1]: positive STD signal
STD-NMR binding with ATP/MgCl2 [1]: remained positive
STD-NMR binding to monomeric RNase L [1]: directly interacts
inhibitory activity against RNase L in intact cells (rRNA cleavage) [6]: did not show any inhibitory activity
inhibition of P-RNase L in vitro [2]: inhibited
effect of 2-5A concentration on potency against P-RNase L ([2]; 2-5A 1, 5 and 20 nM): does not seem to have an effect
inhibition of H-RNase L in vitro [3]: inhibited
effect of 2-5A concentration on potency against H-RNase L ([3]; 2-5A 1, 5 and 20 nM): does not seem to have an effect
IC50 against RNase L, in words [3]: single-digit micromolar
suppression of 2-5A induced RNase L dimerization (cross-linking) [7]: did not suppress

SMILES: O=c1c(O)c(-c2ccc(O)cc2O)oc2cc(O)cc(O)c12 [morin]
inhibition of P-RNase L in vitro [2]: not active
inhibition of H-RNase L in vitro [3]: not active

SMILES: O=c1c(O)c(-c2cc(O)c(O)c(O)c2)oc2cc(O)cc(O)c12 [myricetin]
STD-NMR binding to RNase L dimer [1]: positive STD signal
STD-NMR binding with ATP/MgCl2 [1]: remained positive
STD-NMR binding to monomeric RNase L [1]: directly interacts
inhibitory activity against RNase L in intact cells (rRNA cleavage) [6]: identical inhibitory activity to that of VAL
inhibition of P-RNase L in vitro [2]: inhibited
inhibition of H-RNase L in vitro [3]: inhibited

SMILES: O=C(CCc1ccc(O)cc1)c1c(O)cc(O)cc1O [phloretin]
inhibition of H-RNase L in vitro [3]: inhibited

SMILES: CCN(CC)CCNC(=O)c1c(C)[nH]c(/C=C2\C(=O)Nc3ccc(F)cc32)c1C [sunitinib]
IC50 against RNase L in vitro, in words [5]: micromolar range

SMILES: O=c1cc(-c2ccc(O)cc2)oc2c([C@@H]3O[C@H](CO)[C@@H](O)[C@H](O)[C@H]3O)c(O)cc(O)c12 [vitexin]
STD-NMR signal (binding to P-RNase L) [1]: directly binds
inhibitory activity against RNase L in intact cells (rRNA cleavage) [6]: did not show any inhibitory activity

Other lines, results leading:

STD-NMR signal (binding to P-RNase L) [1]: positive
SMILES: Oc1ccc(Sc2ccc(O)cc2)cc1 [BTB10184]

STD-NMR signal (binding to P-RNase L) [1]: positive
SMILES: C[S+]([O-])c1sc(Cl)c2c1C(=O)CCC2 (centres unmarked) [KM05073]

STD-NMR signal (binding to P-RNase L) [1]: positive
SMILES: Cc1cc(C(=O)O)cc(Cl)n1 [RF03759]
